Results on one compound are retold here after ChEMBL document CHEMBL3525963, “Tissue distribution and elimination of [14C]apixaban in rats” (Drug Metab Dispos, 2011).

Set-up in all cases: dose 5 mg/kg, dosed compound name [14C]-apixaban, route oral
Holding throughout (conditions): in vivo

Data set [1] concerns Rattus norvegicus. The experiment in a line: Biodistribution in female Sprague-Dawley rat bone marrow at 5 mg/kg, po administered as single dose measured after 4 hrs. It counts as ADME, organism-based. In outline: (§1)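 [14C]apixaban (20 μCi/mL in dosing solution) in 0.5% Tween 80 in Labrafil given by oral gavage to fasted female rats, 206-213 g, at 100 μCi/kg. One rat per time point was euthanized and snap-frozen. Sagittal 40 µm whole-body sections were read by QWBA phosphor imaging against [14C]glucose standards. Results are in µg eq apixaban/g, with LLOQ 0.037 μg eq/g.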

Data set [2] relates to Heart. The experiment in a line: Biodistribution in pregnant Sprague-Dawley rat heart at 5 mg/kg, po administered as single dose measured after 8 hrs. It counts as ADME, organism-based.
Data set [3] is described as follows: Drug level in lactating Sprague-Dawley rat milk at 5 mg/kg, po administered as single dose after 12 hrs. It counts as ADME, organism-based.
Data set [4] relates to Harderian gland. The experiment in a line: Biodistribution in pregnant Sprague-Dawley rat harderian gland at 5 mg/kg, po administered as single dose measured after 48 hrs. It counts as ADME, organism-based. The procedure, abridged:
(§2)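 Fasted pregnant SD rats (n=6, 270-319 g) each received one oral gavage dose of [14C]apixaban, 5 mg/kg (100 μCi/kg), in 0.5% Tween 80/Labrafil. One rat was killed at each of 0.5, 1, 4, 8, 24 and 48 h. Carcasses were frozen in hexane/dry ice, cut into 40 µm sagittal sections, exposed to phosphor plates and quantified against [14C]glucose standards as µg eq/g. LLOQ was 0.037 µg eq/g.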

Data set [5] concerns Spleen. The experiment in a line: Biodistribution in pregnant Sprague-Dawley rat spleen at 5 mg/kg, po administered as single dose measured after 24 hrs. It counts as ADME, organism-based.
Data set [6] deals with Thymus. The experiment in a line: Biodistribution in male Sprague-Dawley rat thymus at 5 mg/kg, po administered as single dose measured after 0.5 hrs. It counts as ADME, organism-based. In outline:
(§3)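 [14C]apixaban (1.0 mg/mL, 20 μCi/mL) in 0.5% Tween 80 in Labrafil, given by oral gavage at 100 μCi/kg to male rats (225-252 g) fasted overnight through 4 h post-dose. One rat per time point. Carcasses frozen in hexane/dry ice and cut into 40 µm sagittal sections. QWBA read on phosphor plates against [14C]glucose standards, reported as µg eq/g. LLOQ 0.037 µg eq/g.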

Data set [7] relates to Muscle tissue. The experiment in a line: Biodistribution in male Sprague-Dawley rat muscle at 5 mg/kg, po administered as single dose measured after 0.5 hrs. It counts as ADME, organism-based. The procedure, abridged:
as §3

The test system of data set [8] is Rattus norvegicus. Briefly: Biodistribution in fetal brain of pregnant Sprague-Dawley rat at 5 mg/kg, po administered as single dose measured after 8 hrs. It counts as ADME, organism-based. The procedure, abridged: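 Pregnant SD rats received a single oral gavage of [14C]apixaban at 5 mg/kg (100 μCi/kg; 1.0 mg/mL, 20 μCi/mL in 0.5% Tween 80/Labrafil) after fasting, one dam per time point. Frozen carcasses were cut into 40 µm sagittal sections and read by phosphor-imaging QWBA against [14C]glucose standards. Fetal tissue radioactivity is reported as µg eq/g, with LLOQ 0.037 µg eq/g.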

The nature of data set [9]: Drug level in lactating Sprague-Dawley rat milk at 5 mg/kg, po administered as single dose after 1 hr. It counts as ADME, organism-based.
In data set [10] the test system is Thymus. Briefly: Biodistribution in male Sprague-Dawley rat thymus at 5 mg/kg, po administered as single dose measured after 8 hrs. It counts as ADME, organism-based.
Data set [11] has as its system Blood. Briefly: Biodistribution in pregnant Sprague-Dawley rat blood at 5 mg/kg, po administered as single dose measured after 24 hrs. It counts as ADME, organism-based. In outline: as §2
For data set [12], the system named is Brain. Briefly: Biodistribution in female Sprague-Dawley rat brain at 5 mg/kg, po administered as single dose measured after 8 hrs. It counts as ADME, organism-based. The procedure, abridged: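 [14C]Apixaban (1.0 mg/mL, 20 μCi/mL in 0.5% Tween 80 in Labrafil) given as a single oral gavage of 5 mg/kg (100 μCi/kg) to fasted female SD rats, one rat per time point. Carcasses were frozen in hexane/dry ice and cut into 40 µm sagittal sections for QWBA against [14C]glucose standards. Brain radioactivity is reported as µg eq/g, with LLOQ 0.037 µg eq/g.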

Data set [13] concerns Adrenal gland. The experiment in a line: Biodistribution in female Sprague-Dawley rat adrenal gland at 5 mg/kg, po administered as single dose measured after 0.5 hrs. It counts as ADME, organism-based. The procedure, abridged: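 [¹⁴C]Apixaban given by oral gavage at 5 mg/kg (100 μCi/kg) in 0.5% Tween 80 in Labrafil (1.0 mg/mL dosing solution) to rats fasted overnight through 4 h post-dose. One rat per time point; carcass frozen in hexane/dry ice. Quantitative whole-body autoradiography used 40 µm sagittal sections and a phosphor imaging plate calibrated with [¹⁴C]glucose standards (0.001–6.5 μCi/g). Read-out in µg eq apixaban/g; LLOQ 0.037 μg eq/g.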

The test system of data set [14] is Heart. Briefly: Biodistribution in pregnant Sprague-Dawley rat heart at 5 mg/kg, po administered as single dose measured after 1 hr. It counts as ADME, organism-based.
The test system of data set [15] is Rattus norvegicus. Briefly: Biodistribution in fetal blood of pregnant Sprague-Dawley rat at 5 mg/kg, po administered as single dose measured after 1 hr. It counts as ADME, organism-based. The procedure, abridged:
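Pregnant rats, 270-319 g and fasted overnight, received [14C]apixaban by oral gavage at 100 μCi/kg in 0.5% Tween 80/Labrafil. One dam per time point was euthanized and frozen in hexane/dry ice. Fetal tissue radioactivity was measured by QWBA on 40 µm sagittal sections calibrated with [14C]glucose standards. Values are in µg eq/g, with LLOQ 0.037 μg eq/g.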

The test system of data set [16] is Heart. Briefly: Biodistribution in pregnant Sprague-Dawley rat heart at 5 mg/kg, po administered as single dose measured after 0.5 hrs. It counts as ADME, organism-based.
For data set [17], the system named is Rattus norvegicus. The experiment in a line: Biodistribution in male Sprague-Dawley rat bone marrow at 5 mg/kg, po administered as single dose measured after 0.5 hrs. It counts as ADME, organism-based. In outline: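 Fasted male rats, 225-252 g, received [14C]apixaban by single oral gavage at 100 μCi/kg in 0.5% Tween 80/Labrafil. One rat was killed per time point and the carcass frozen. Tissue radioactivity was quantified by QWBA (40 µm sagittal sections, phosphor plate, [14C]glucose calibration) as µg eq apixaban/g, with LLOQ 0.037 μg eq/g.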

The test system of data set [18] is Rattus norvegicus. Briefly: Biodistribution in female Sprague-Dawley rat brown fat at 5 mg/kg, po administered as single dose measured after 4 hrs. It counts as ADME, organism-based, Brown adipose tissue. In outline: as §1
The test system of data set [19] is Brain. The experiment in a line: Biodistribution in pregnant Sprague-Dawley rat brain at 5 mg/kg, po administered as single dose measured after 8 hrs. It counts as ADME, organism-based.
Data set [20] deals with Lung. Briefly: Biodistribution in female Sprague-Dawley rat lung at 5 mg/kg, po administered as single dose measured after 24 hrs. It counts as ADME, organism-based. In outline: (§4)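 Quantitative whole-body autoradiography was run after a single 5 mg/kg (100 μCi/kg) oral gavage to fasted female or pregnant SD rats, one rat per time point. Carcasses were frozen in hexane/dry ice, and 40 µm sagittal sections were dried at −20°C for at least 48 h. Sections were exposed to a phosphor plate alongside [14C]glucose standards (0.001–6.5 µCi/g). Results are µg eq/g, with LLOQ 0.037 µg eq/g.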

Data set [21] has as its system Harderian gland. Briefly: Biodistribution in pregnant Sprague-Dawley rat harderian gland at 5 mg/kg, po administered as single dose measured after 0.5 hrs. It counts as ADME, organism-based.
Data set [22] relates to Rattus norvegicus. The experiment in a line: Biodistribution in female Sprague-Dawley rat kidney cortex at 5 mg/kg, po administered as single dose measured after 0.5 hrs. It counts as ADME, organism-based. In outline:
as §1

The subject of data set [23] is Liver. Briefly: Biodistribution in female Sprague-Dawley rat liver at 5 mg/kg, po administered as single dose measured after 72 hrs. It counts as ADME, organism-based. In outline: as §4

For `COc1ccc(-n2nc(C(N)=O)c3c2C(=O)N(c2ccc(N4CCCC[14C]4=O)cc2)CC3)cc1`, the Radiolabel recovery in [1] is 0.26 ugequiv/g; in data set [2], 0.06 ugequiv/g; in [3], 3.61 µg/mL; in data set [4], “Not detected assumed BLQ”; in data set [5] it was under 0.037 ugequiv/g; in data set [6], 0.16 ugequiv/g. In addition, the Radiolabel recovery in data set [7] was 0.2 ugequiv/g; in data set [8] it was under 0.037 ugequiv/g; in data set [9], 4.56 µg/mL; in [10], 0.06 ugequiv/g; in data set [11] it was “Not detected assumed BLQ”; in data set [12], under 0.037 ugequiv/g. Moreover, the Radiolabel recovery was 0.56 ugequiv/g in data set [13]; 0.93 ugequiv/g in [14]; 0.31 ugequiv/g in [15]; 0.68 ugequiv/g in [16]; 0.26 ugequiv/g in [17]; 0.61 ugequiv/g in data set [18]. In addition, the Radiolabel recovery is listed as under 0.037 ugequiv/g in data set [19]; “Not sampled as not visualised in autoradiograph” in [20]; 1 ugequiv/g in [21]; 0.82 ugequiv/g in data set [22]; “Not detected assumed BLQ” in data set [23].
